Assay: Toxicity liver stage against HepG2, at 10uM
Type: cell-based
Set-up: test concentration 10 uM, cell line HepG2-A16-CD81EGFP
Conditions: human, HepG2-A16-CD81EGFP cells; read-out: INHIBITION
Procedure, shortened: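 Uninfected HepG2-A16-CD81EGFP cells, 3 × 10^3 per well, 1536-well, plated on prespotted compound at 10 μM final, parasite-free screening media added to match infected plates; puromycin 10 μM positive, DMSO 0.5% negative; run in parallel with 48 h PbLuc assay at 37 °C, 5% CO2; viability by CellTiter-Glo luminescence, normalized to controls.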

Row | Structure (SMILES) | cytotoxicity at 10 µM
1 | NC(=O)CN1CCC(NC(=O)COCCOc2ccccc2)CC1 | -9.46%
2 | Cc1ccc(CN(C)C(=O)CN2CCCC2Cn2cccn2)o1 (configuration not stated) | -10.4%
3 | Cc1ccc(C(=O)N2CCN(CCCSCC#N)CC2)o1 | -11.1%
4 | COCCn1ccc2c(C(=O)O)cccc21 | -3.37%
5 | Cc1cc(C)n(CC2CCCN2C(=O)c2ccc3c(c2)OCO3)n1 (configuration not stated) | -9.31%
6 | Cc1cc(O)nc(C2CCCNC2)n1 (configuration not stated) | -9.14%
7 | CCOC(=O)N1CCC(n2cc3[nH]cccc-3c2=O)CC1 | 3.6%
8 | CC(=O)N1CCN(C(=O)c2cccc(OCc3cscn3)c2)CC1 | -7.57%
9 | O=C(O)c1cnc(N2CCC(O)CC2)nc1COc1cccc(F)c1 | -9.09%
10 | COc1c(CNC2CCSc3ccc(F)cc32)c(C)nn1C (configuration not stated) | 32.8%
11 | Cc1ccc(C(NC(=O)CCCN2CCCCC2)C(=O)O)cc1 (configuration not stated) | 2.87%
12 | COc1ccc(CCN)cc1-c1ccc(C(N)=O)cc1 | 3.23%
13 | Cc1nc(CCNC(=O)NCC(O)c2cccc(Cl)c2)cs1 (configuration not stated) | 14%
14 | Cc1cnc(N2CCCOC(CN3CCCCC3)C2)nc1 (configuration not stated) | -3.54%
15 | CCN1CCCN(C(=O)c2cnc(OC(C)C)c(Cl)c2)CC1 | -14.4%
16 | CC(C)c1nccn1C1CCCN(C(=O)c2ccc3c(c2)COC3)C1 (configuration not stated) | 3.19%
17 | CNC(=O)[C@@H]1CN(C(=O)COC)C[C@H]1c1ccnc(N2CCCC2)n1 | 2.75%
18 | Fc1ccc2[nH]c3c(c2c1)CCN1C(c2ccncc2)N2CCC31CC2 (configuration not stated) | 4.67%
19 | CN1CC(=O)N(c2ccsc2)CC12CCN(S(=O)(=O)c1ccccc1)C2 (configuration not stated) | 1.5%
20 | CCOC(=O)[C@]12CCCN(Cc3nccs3)C[C@H]1CN(CC(C)C)C2 | -2.85%
21 | CCn1nc(C)c(NC(=O)CN2CC[C@H](CO)[C@@H](O)C2)c1C | 0.887%
22 | CC(c1cccnc1)N1CCN(CCO)CC1 (configuration not stated) | -3.21%
23 | COC[C@]12COC[C@H]1CN(C(=O)C1CCSCC1)C2 | 2.2%

Row | Structure (SMILES) | cytotoxicity at 10 µM
24 | COc1ccc(-c2cc(CNc3ncnc4c3CCNCC4)no2)cc1 | 13.1%
25 | CCCOc1c(Cl)cc(C(=O)N2CCOC23CCN(C)CC3)cc1Cl | 8.17%
26 | CCCc1n[nH]c(C2CN(C(=O)CCCn3cccn3)CCO2)n1 (configuration not stated) | -7.87%
27 | COc1ccc(S(=O)(=O)C(F)(F)F)cc1NC(=O)CSC | 10.9%
28 | N#CCc1ccc(NC(=O)Cn2cc(I)cn2)cc1 | 8.44%
29 | CN(C)Cc1nnc2n1CCCN(C(=O)c1c[nH]cn1)C2 | 3.77%
30 | CC(C)c1noc(CCC(=O)NCC2CC2)n1 | -28.7%
31 | Cc1ccn(C)c(=O)c1NC(=O)N(C)Cc1cccc(OC(C)C)c1 | 2.29%
32 | CSCCC(=O)NCc1cc2n(n1)CCCN(C1CCCCC1)C2 | 19.9%
33 | COC(=O)Cn1ccc(NS(=O)(=O)c2ccc3c(c2)CCC3)n1 | 10.6%
34 | COc1cc(NCC(c2ccccn2)N(C)C)ncn1 (configuration not stated) | -57.4%
35 | CCOc1ccc(Cl)cc1C(C(=O)O)N1CCCC1 (configuration not stated) | 0.95%
36 | COC(=O)c1cc(OCC2CCC2)cc(C(=O)NC2CCC(O)CC2)c1 (configuration not stated) | -14.2%
37 | COc1ncccc1C(=O)N1CC[C@H]2C[C@@H](C)O[C@@H]2C1 | -7.63%
38 | O=C(CCSc1ccccc1F)NCc1cccnc1 | -4.48%
39 | Cc1ccc(N2C[C@H](C)[C@]3(CCN(c4cccnc4)C3=O)C2)nn1 | -1.22%
40 | O=S(=O)(c1ccccc1Cl)N1CCC2(CC1)OCCS2 | -4.84%
41 | CCC1=N[C@@]2(CC[C@@H]3CN(CC4CC4)C[C@@H]32)C(=O)N1C | 0.153%
42 | CCOc1cc([C@H]2N[C@@H](c3nc(C)cs3)Cc3ccsc32)ccc1OC | 24.3%
43 | CC(C)n1ccc2c(C(=O)NC3CN4CCC3CC4)cccc21 (configuration not stated) | -54.2%
44 | CNC(=O)CC1CC2(CCNCC2)c2cc(F)ccc21 (configuration not stated) | -107%
45 | COc1c(C2CCCN2Cc2cn3ccsc3n2)c(C)nn1C (configuration not stated) | -51.2%
46 | CS(=O)(=O)NCc1cn2c(n1)CN(Cc1ccoc1)CC2 | 7.92%

Row | Structure (SMILES) | cytotoxicity at 10 µM
47 | CCN(C)c1ncnc2c1CCN(CC1CCOC1)CC2 (configuration not stated) | -79.3%
48 | Cc1nc(C)n(CCCNC(=O)C(C)n2ccnc2C(C)C)n1 (configuration not stated) | -4.97%
49 | O=C(CN1CCS(=O)(=O)CC1)NC1CCCOc2ccccc21 (configuration not stated) | 4.81%
50 | CC(CN1CCOCC1)NC(=O)NCc1ccoc1 (configuration not stated) | -5.52%
51 | CN(Cc1ccncc1)C(=O)NC1CCS(=O)(=O)C1 (configuration not stated) | -2.94%
52 | CC(c1cccnc1)N(C)Cc1ccccn1 (configuration not stated) | 0.423%
53 | Cc1cccc(N2CCC3(CCCN(C(=O)c4cccnc4)C3)CC2)n1 | 3.77%
54 | CN(C)CCN(Cc1ccsc1)C(=O)C1=NNC(=O)CC1 | 6.62%
55 | CC(C)CNC(=O)[C@H]1C[C@H]2CN(C(=O)Nc3ccc(F)cc3)C[C@@H]1O2 | 0.428%
56 | O=C1OCCN1CC(=O)N1C[C@@H]2CC[C@H]1CN(C(=O)c1cccnc1)C2 | 11.6%
57 | Cc1ccc(N(C)CC(O)COCc2ccccc2)c(C)c1 (configuration not stated) | 3.67%
58 | COc1ccc(CCN2CC(n3nc(C)cc3C)C2)cc1 | -9.12%
59 | CCNC(=O)NC(=O)CNc1cccc(C(=O)c2ccccc2)c1 | 3.18%
60 | CC(C)c1cc(C(=O)N2CCN(c3ccc(F)c(Cl)c3)CC2)n(C)n1 | 19.7%
61 | Cc1nc2n(n1)CC(NCc1nc(-c3ccccn3)no1)CC2 (configuration not stated) | -12.4%
62 | Cc1cccc(C(C(=O)N(C)Cc2ccco2)N(C)C)c1 (configuration not stated) | 3.15%
63 | CCN(CC)C(=O)CN(C)C(=O)c1cccn1CCc1ccccc1 | 1.98%
64 | CCCOCC1CCN(C(=O)Cn2ncc(N3CCCC3)cc2=O)C1 (configuration not stated) | 3.41%
65 | CCN(C(=O)C1=NN(c2ccccc2)C(=O)CN1)c1ccccc1 | 12%
66 | Cc1nc2n(n1)CC(Nc1nc(-c3ccccc3)no1)CC2 (configuration not stated) | 0.658%
67 | CCN1C[C@H]2[C@@H](C1)N(c1ncc(F)cn1)CC[C@H]2OC | 3.5%
68 | Cc1cccc(NC(=O)c2ccc(OCc3nnnn3C)cc2)n1 | -34.1%
69 | CC(Nc1ccc(C(F)(F)F)cc1C#N)c1cccc(S(N)(=O)=O)c1 (configuration not stated) | -3.09%

Row | Structure (SMILES) | cytotoxicity at 10 µM
70 | O=C(O)c1ccccc1-c1ccc(CN2CCC(CO)C2)cc1 (configuration not stated) | -14.6%
71 | C[C@H]1CN(C(=O)c2ccc[nH]2)C[C@@]12CCN(c1ccsc1)C2=O | -77.4%
72 | N#Cc1cn(C2CC2)c(=O)n(CC(O)c2ccc(Cl)cc2)c1=O (configuration not stated) | -5.78%
73 | CC(C)c1nnc(CNc2nc(-c3cccnc3)nc3c2CCC3)n1C | 8.74%
74 | CN(C)C(=O)n1c(C(=O)NC(C)(C)CO)cc2c1c1ccccc1n2C | -76.2%
75 | CS(=O)(=O)N1C[C@H]2CCCN(Cc3nccs3)[C@H]2C1 | -1.65%
76 | CCN(CC1CN(CC2CCC2)CCO1)c1cccnn1 (configuration not stated) | 2.82%
77 | CC1(C)Cc2ccc(C(=O)NC3CCOCC3)c(O)c2O1 | -7.92%
78 | NC(=O)[C@H]1CCCN1C(=O)c1csc(-c2ccc(C(F)(F)F)cc2)n1 | -0.187%
79 | CCc1nc(C2CCCN(C(=O)NCCOC)C2)no1 (configuration not stated) | -0.775%
80 | O=C(c1ccccc1)C1CCN(c2cncc(-n3cccn3)n2)CC1 | 0.935%
81 | C1CN(c2nc(C3CC3)ns2)CCO1 | -2.4%
82 | Cc1ccccc1Oc1ncccc1CNS(=O)(=O)N(C)C | -4.09%
83 | CC(C(=O)NCc1ccnc(OC2CCCC2)c1)n1cncn1 (configuration not stated) | 10.4%
84 | Cc1noc(C2(C)CCN(C(=O)C(C)C)CC2)n1 | -5.14%
85 | CCn1nc(C)c(-c2cncn2Cc2ccccc2CN(C)C)c1C | 12.4%
86 | O=C1N[C@@H]2CCN(C(=O)C3CC3)[C@@H]2C(=O)N1c1ccccc1 | 1.44%
87 | CCSc1ccc(C(C)NC(=O)CNS(C)(=O)=O)cc1 (configuration not stated) | 10.4%
88 | CCOCc1nnc(NCc2cccc(C)c2)o1 | 16.3%
89 | O=C(N1CCC(Oc2ccncc2)C1)C1(c2ccc(F)cc2)CC1 (configuration not stated) | -8.55%
90 | CSCCC(C)(O)CNC(=O)c1ccsc1 (configuration not stated) | -4.57%
91 | Cc1ccc(C(=O)Nc2ccc(N3CCCC3)cn2)cc1F | 47.4%
92 | Cc1cc(C(=O)N(C)CC(F)(F)C(F)(F)F)ccc1-n1cncn1 | 1.64%

Row | Structure (SMILES) | cytotoxicity at 10 µM
93 | NC(=O)C1CCN(C(=O)c2cc(-n3cnnn3)ccc2Cl)CC1 | 12.4%
94 | Cc1csc(N2CCCN(Cc3noc(C)n3)CC2)n1 | -4.26%
95 | CCN(CC)C(=O)Cc1csc(C(C)C)n1 | -1.55%
96 | CCOc1ccc(NS(=O)(=O)c2cc(C)c(C(=O)O)s2)c(C)c1 | -3.21%
97 | Cn1cnnc1C1CCCN(C(=O)NCc2ccc3c(c2)OCO3)C1 (configuration not stated) | -1.9%
98 | O=C(C1NCCc2[nH]cnc21)N1CCC2(C=Cc3ccccc32)CC1 (configuration not stated) | 5.19%
99 | Cc1ncc2c(n1)CN(Cc1nc(-c3cccs3)no1)CC2 | -9.8%
100 | CCOC1CCN(C(=O)c2csc(S(N)(=O)=O)c2)CC1 | -11.4%
101 | Cc1nn(C)c(C)c1CC(=O)N1CCC(Nc2cccnn2)CC1 | -8.8%
102 | CC(C)NC(=O)N1CCc2c(CNc3ncccn3)cncc2C1 | 5.83%
103 | Cc1nc(NC2(CN3CCCCC3)CCCCC2)c2cnn(C)c2n1 | 3.94%
104 | Cc1nnc(CN(C)CCCOc2cccc(Cl)c2)o1 | 2.51%
105 | Cc1nn(C)c2nc(N3CCCC3c3nccs3)sc12 (configuration not stated) | -2.87%
106 | CCc1cnc(C)nc1N(C)CCCc1cnn(C)c1 | -10%
107 | COc1ccc(OC)c(CCNC(=O)NC(C)Cn2ccnc2)c1 (configuration not stated) | -1.06%
108 | Cc1cc(F)c2c(c1)CCCN2S(=O)(=O)c1ncn(C)c1Cl | 1.99%
109 | COc1ccc(CC(=O)N(C)c2cccnc2N(C)C)c(Cl)c1 | 5.71%
110 | CCc1nc(C2CCCN2C(=O)c2ccc3c(c2)COC3)no1 (configuration not stated) | -14.4%
111 | NC(=O)Cn1c(CO)cnc1SCc1ccccc1Cl | 0.252%
112 | Cc1noc(C)c1CN(C)C(=O)c1n[nH]c(N)c1-c1ccccc1 | -7.46%

Reference: ChEMBL document CHEMBL4513216, “Probing the Open Global Health Chemical Diversity Library for Multistage-Active Starting Points for Next-Generation Antimalarials” (ACS Infect Dis, 2020)
